Reference: ChEMBL document CHEMBL1145336, “1-aryl-3-(4-pyridine-2-ylpiperazin-1-yl)propan-1-one oximes as potent dopamine D4 receptor agonists for the treatment of erectile dysfunction” (J Med Chem, 2006)
pEC50, pIC50, pKi: −log10 of the molar value.

How the values were obtained:
D(2) dopamine receptor [1] = target: T1, D(2) dopamine receptor (Homo sapiens, UniProt P14416); assay: Agonist activity at human recombinant D2 receptor expressed in HEK293 cells by FLIPR assay; type: functional, cell-based
T1 sequence (P14416 whole entry): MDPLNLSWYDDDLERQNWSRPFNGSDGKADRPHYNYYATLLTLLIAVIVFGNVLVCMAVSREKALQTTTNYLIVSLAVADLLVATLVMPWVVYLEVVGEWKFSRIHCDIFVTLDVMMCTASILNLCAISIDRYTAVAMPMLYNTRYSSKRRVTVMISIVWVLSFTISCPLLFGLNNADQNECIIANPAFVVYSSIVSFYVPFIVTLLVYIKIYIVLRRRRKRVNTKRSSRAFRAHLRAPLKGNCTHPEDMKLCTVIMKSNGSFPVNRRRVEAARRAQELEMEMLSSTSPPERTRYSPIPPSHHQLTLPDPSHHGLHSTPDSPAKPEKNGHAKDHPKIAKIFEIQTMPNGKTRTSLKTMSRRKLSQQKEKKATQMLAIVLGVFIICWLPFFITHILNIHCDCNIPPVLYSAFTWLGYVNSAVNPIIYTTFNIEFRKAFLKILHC
How it was run: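 Calcium flux (FLIPR) in HEK-293 cells coexpressing recombinant human D2L with chimeric Gqo5. Efficacy is the maximal response relative to 10 µM dopamine (100%). EC50 is the concentration giving half-maximal stimulation. Values are means (SEM, n ≥ 3).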

D(2) dopamine receptor [2] = target: T1, D(2) dopamine receptor; assay: Displacement of [125I]PIPAT from human recombinant D2L receptor expressed in HEK293 cells
D(4) dopamine receptor [3] = target: T2, D(4) dopamine receptor (Homo sapiens, UniProt P21917); assay: Displacement of [3H]A-369508 from human recombinant D4.4 receptor expressed in HEK293 cell membrane; type: cell membranes
T2 sequence (P21917 whole entry): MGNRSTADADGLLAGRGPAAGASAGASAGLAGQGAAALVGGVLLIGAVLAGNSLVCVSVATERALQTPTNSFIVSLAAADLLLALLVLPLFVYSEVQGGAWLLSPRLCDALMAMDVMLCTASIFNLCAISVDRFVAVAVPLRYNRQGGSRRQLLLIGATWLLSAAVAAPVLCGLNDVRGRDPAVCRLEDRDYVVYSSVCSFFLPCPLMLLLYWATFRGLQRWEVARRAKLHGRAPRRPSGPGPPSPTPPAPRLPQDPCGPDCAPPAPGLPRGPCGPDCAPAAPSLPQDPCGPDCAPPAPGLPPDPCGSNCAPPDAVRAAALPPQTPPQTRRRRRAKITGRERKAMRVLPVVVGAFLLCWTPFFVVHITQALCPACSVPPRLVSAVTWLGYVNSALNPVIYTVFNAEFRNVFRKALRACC
How it was run: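 Competition binding against the D4-selective agonist radioligand [3H]-A-369508, using membranes from HEK-293 cells engineered to express human D4.4. Mean values (SEM, n ≥ 4).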

D(2) dopamine receptor [4] = target: T1, D(2) dopamine receptor; assay: Antagonist activity at human recombinant D2 receptor expressed in HEK293 cells by FLIPR assay; type: functional, cell-based
D(4) dopamine receptor [5] = target: T2, D(4) dopamine receptor; assay: Activity at human recombinant D4.4 receptor expressed in HEK293 cells by FLIPR assay; type: functional, cell-based

Compound | pEC50 (D(2) dopamine receptor [1]) | pKi (D(2) dopamine receptor [2]) | pKi (D(4) dopamine receptor [3]) | pIC50 (D(2) dopamine receptor [4]) | pEC50 (D(4) dopamine receptor [5])
CO/N=C(/CCN1CCN(c2ccccn2)CC1)c1cccnc1 | < 5.00 | 5.74 | 6.89 | < 5.00 | 7.48
CO/N=C(/CCN1CCN(c2ccccn2)CC1)c1cc(F)cc(F)c1 | < 5.00 | 6.65 | 8.20 | < 5.00 | 7.33
CO/N=C(/CCN1CCN(c2ccccn2)CC1)c1cccc(C)c1 | < 5.00 | 7.17 | 7.49 | < 5.00 | 7.21
CO/N=C(\CCN1CCC(c2ccccn2)CC1)c1ccc(Cl)cc1 | < 5.00 | 7.60 | 6.87 | < 5.00 | 6.71
CO/N=C(\CCN1CCN(c2ccccn2)CC1)c1cccc(F)c1 | < 5.00 | 7.00 | 7.86 | < 5.00 | 7.35
O/N=C(/CN1CCN(c2ccccn2)CC1)c1ccc(F)cc1 | < 5.00 |  |  | < 5.00 | < 5.00
CO/N=C(/CCN1CCN(c2ccccn2)CC1)c1cccc(F)c1 | < 5.00 | 7.33 | 8.19 | < 5.00 | 7.22
CO/N=C(/CCN1CCC(c2cccc[n+]2[O-])CC1)c1ccc(Cl)cc1 | < 5.00 |  |  | < 5.00 | 7.33
O/N=C(\CCN1CCN(c2nccs2)CC1)c1ccccc1 | < 5.00 |  |  | < 5.00 | 7.31
CO/N=C(\c1ccc(Cl)cc1)C(CN1CCN(c2ccccn2)CC1)OC (centres undefined) | < 5.00 |  |  | < 5.00 | 6.71
CO/N=C(\CCN1CCN(c2ccccn2)CC1)c1cccc(Cl)c1 | < 5.00 | 7.01 | 7.87 | < 5.00 | 7.05
CO/N=C(/CCN1CCN(c2ccccn2)CC1)c1ccc(F)c(Cl)c1 | < 5.00 |  |  | < 5.00 | 7.02
Cc1ccc(O)c(/C(CCN2CCN(c3ccccn3)CC2)=N/O)c1 | < 5.00 |  |  | < 5.00 | 7.72
CCO/N=C(\CCN1CCN(c2ccc(OC)cc2)CC1)c1ccccc1 | < 5.00 |  |  | < 5.00 | < 5.00
CCO/N=C(\CCN1CCN(c2ncccn2)CC1)c1ccccc1 | < 5.00 |  |  | < 5.00 | 6.21
CO/N=C(\CCN1CCN(c2ccccn2)CC1C)c1ccc(Cl)cc1 (centres undefined) | < 5.00 | 7.12 | 7.17 | < 5.00 | 6.48
CCO/N=C1/c2ccccc2CCC1CN1CCN(c2ccccn2)CC1 (centres undefined) | < 5.00 |  |  | < 5.00 | 5.32
O/N=C(\CCN1CCN(c2ccccn2)CC1)c1ccc(F)cc1 | < 5.00 |  |  | < 5.00 | 7.51
COC(CN1CCN(c2ccccn2)CC1)/C(=N\O)c1cccc(C)c1 (centres undefined) | < 5.00 |  |  | < 5.00 | 7.46
CO/N=C(/CCN1CCN(c2ccccn2)CC1)c1cccc(C#N)c1 | < 5.00 | 6.90 | 7.70 | < 5.00 | 7.56

Compound | pEC50 (D(2) dopamine receptor [1]) | pKi (D(2) dopamine receptor [2]) | pKi (D(4) dopamine receptor [3]) | pIC50 (D(2) dopamine receptor [4]) | pEC50 (D(4) dopamine receptor [5])
CO/N=C(/CN1CCN(c2ccccn2)CC1)c1ccc(F)cc1 | < 5.00 |  |  | < 5.00 | 5.37
CO/N=C(/c1cccnc1)C(O)CN1CCN(c2ccccn2)CC1 (centres undefined) | < 5.00 |  |  | < 5.00 | 6.91
O/N=C(\CCN1CCN(c2ccccn2)CC1)c1ccc(F)cc1F | < 5.00 |  |  | < 5.00 | 8.05
CO/N=C(/c1ccc(Cl)cc1)C(CN1CCN(c2ccccn2)CC1)OC (centres undefined) | < 5.00 |  |  | < 5.00 | 6.55
CO/N=C(/c1ccc(Cl)cc1)C(CNOC)CN1CCN(c2ccccn2)CC1 (centres undefined) | < 5.00 | 6.79 | 6.92 | < 5.00 | 6.69
CO/N=C(\CCN1CCCC(c2ccccn2)C1)c1ccc(Cl)cc1 (centres undefined) | < 5.00 |  |  | < 5.00 | 6.22
CCO/N=C(\CCN1CCN(c2ccccc2OC)CC1)c1ccccc1 | < 5.00 |  |  | < 5.00 | 6.47
CO/N=C(/CCN1CCN(c2ccccn2)CC1)c1ccc(Cl)c(C)c1 | < 5.00 | 7.22 | 7.94 | < 5.00 | 7.01
CO/N=C(\CCN1CCN(c2ccccn2)CC1)c1ccccc1Cl | < 5.00 |  |  | < 5.00 | 7.37
CO/N=C(/CCN1CCN(c2ccccn2)CC1)c1ccc(Br)cc1 | < 5.00 |  |  | < 5.00 | 7.09
O/N=C(\CCN1CCN(c2ccccn2)CC1)c1cccc(Cl)c1 | < 5.00 |  |  | < 5.00 | 7.92
N#Cc1cccc(/C(CCN2CCN(c3ccccn3)CC2)=N/O)c1 | < 5.00 |  |  | < 5.00 | 7.88
CO/N=C(/c1ccc(Cl)cc1)C(C)CN1CCN(c2ccccn2)CC1 (centres undefined) | < 5.00 | 6.84 | 6.46 | < 5.00 | 6.34
O/N=C(/CCCN1CCN(c2ccccn2)CC1)c1ccc(F)cc1 | < 5.00 |  |  | < 5.00 | 7.23
O/N=C(\CN1CCN(c2ccccn2)CC1)c1ccc(F)cc1 | < 5.00 |  |  | < 5.00 | 7.59
CCCCO/N=C(\CCN1CCN(c2ccccn2)CC1)c1ccccc1 | < 5.00 |  |  | < 5.00 | 6.42
CO/N=C(/CCN1CCN(c2ccccn2)CC1)c1ccccc1Cl | < 5.00 |  |  | < 5.00 | 7.24
CCCO/N=C(\CCN1CCN(c2ccccn2)CC1)c1ccccc1 | < 5.00 |  |  | < 5.00 | 6.49
CO/N=C(/CCN1CCN(c2ccccn2)CC1)c1ccc(Cl)cc1 | < 5.00 |  |  | < 5.00 | 7.25

The next lines start with the values.

pEC50 (D(2) dopamine receptor [1]) | pKi (D(2) dopamine receptor [2]) | pKi (D(4) dopamine receptor [3]) | pIC50 (D(2) dopamine receptor [4]) | pEC50 (D(4) dopamine receptor [5]) | Compound
< 5.00 | 7.16 | 8.10 | < 5.00 | 7.56 | CO/N=C(\CCN1CCN(c2ccccn2)CC1)c1cccc(C)c1
< 5.00 | 6.43 | 6.82 | < 5.00 | 7.65 | CO/N=C(/c1ccc(Cl)cc1)C(O)CN1CCN(c2ccccn2)CC1 (centres undefined)
< 5.00 | 6.00 | 6.95 | < 5.00 | 7.34 | CO/N=C(\c1ccc(Cl)cc1)C(O)CN1CCN(c2ccccn2)CC1 (centres undefined)
< 5.00 |  |  | < 5.00 | 6.46 | C=CCO/N=C(\CCN1CCN(c2ccccn2)CC1)c1ccccc1
< 5.00 | 7.71 | 7.05 | < 5.00 | < 5.00 | CO/N=C(/CCN1CCC(c2ccccn2)CC1)c1ccc(Cl)cc1
< 5.00 | 6.59 | 6.77 | < 5.00 | 7.09 | CCO/N=C(\CCN1CCN(c2nccs2)CC1)c1ccccc1
< 5.00 |  |  | < 5.00 | 7.20 | CO/N=C(\CCN1CCN(c2ccccn2)CC1)c1cccc(C#N)c1
< 5.00 |  |  | < 5.00 | 7.62 | O/N=C(\CCN1CCN(c2ccccn2)CC1)c1ccccc1Cl
< 5.00 |  |  | < 5.00 | 7.40 | CO/N=C(/CCN1CCN(c2ccccn2)CC1)c1ccccc1C
< 5.00 |  |  | < 5.00 | 6.87 | CO/N=C(\CCN1CCN(c2ccccn2)CC1)c1ccc(Cl)c(C)c1
< 5.00 |  |  | < 5.00 | 7.74 | N#Cc1cccnc1N1CCN(CC/C(=N\O)c2ccccc2)CC1
< 5.00 |  |  | < 5.00 | 6.47 | CO/N=C(/CCN1CCN(c2ccccn2)CC1)c1ccc(Cl)c(Cl)c1
< 5.00 |  |  | < 5.00 | 6.23 | CO/N=C(\CCN1CCN(c2ccccc2OC(C)C)CC1)c1ccc(F)cc1
< 5.00 |  |  | < 5.00 | 7.34 | Cc1cc(C)cc(/C(CCN2CCN(c3ccccn3)CC2)=N/O)c1
< 5.00 |  |  | < 5.00 | 7.38 | CO/N=C(\CCCN1CCN(c2ccccn2)CC1)c1ccc(F)cc1
< 5.00 |  |  | < 5.00 | 7.16 | O/N=C(/CCN1CCN(c2ncccn2)CC1)c1ccccc1
< 5.00 |  |  | < 5.00 | 6.76 | CO/N=C(\CCN1CCN(c2ccccn2)CC1)c1cc(C)cc(C)c1
< 5.00 |  |  | < 5.00 | 7.08 | CO/N=C(\CCN1CCC(c2cccc[n+]2[O-])CC1)c1ccc(Cl)cc1
< 5.00 |  |  | < 5.00 | 8.38 | Cc1ccccc1/C(CCN1CCN(c2ccccn2)CC1)=N/O
< 5.00 |  |  | < 5.00 | 7.70 | N#Cc1cccnc1N1CCN(CC/C(=N/O)c2ccccc2)CC1
< 5.00 |  |  | < 5.00 | 7.35 | CCO/N=C(/CCN1CCN(c2ccccn2)CC1)c1ccccc1
